Columns and labels:
[1] = biological target: T1, Interstitial collagenase (Homo sapiens, UniProt P03956); test: Inhibition of radiolabeled rat skin type I collagen degradation by purified human lung fibroblast collagenase.
T1 sequence (P03956 whole entry): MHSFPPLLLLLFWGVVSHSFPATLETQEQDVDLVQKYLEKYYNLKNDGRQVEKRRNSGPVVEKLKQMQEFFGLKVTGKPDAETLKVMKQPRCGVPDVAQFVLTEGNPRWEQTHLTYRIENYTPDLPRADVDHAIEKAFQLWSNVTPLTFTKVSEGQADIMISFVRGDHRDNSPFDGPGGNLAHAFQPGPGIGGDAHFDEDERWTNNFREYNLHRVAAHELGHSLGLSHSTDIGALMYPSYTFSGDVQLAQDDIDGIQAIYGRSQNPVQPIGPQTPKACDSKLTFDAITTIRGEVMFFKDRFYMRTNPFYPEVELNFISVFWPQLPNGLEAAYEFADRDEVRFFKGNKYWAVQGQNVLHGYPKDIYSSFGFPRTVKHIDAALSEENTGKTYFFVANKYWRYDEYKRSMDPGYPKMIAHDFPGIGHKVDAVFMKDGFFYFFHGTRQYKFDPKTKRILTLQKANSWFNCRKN
Summary of the method: (§1)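 Trypsin-activated, semipurified enzyme from WI-38 lung fibroblast culture supernatants. 3H- or 14C-acetylated collagen (100 μg/tube) added at 4 °C, then 37 °C for 1000 min. Spun 12 000 rpm, 15 min, 4 °C. Supernatant peptides counted by scintillation. Enzyme set for 70% degradation.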

[2] = biological target: T1, Interstitial collagenase; test: Inhibition of rat skin type I collagen degradation by purified human lung fibroblast collagenase without beta-mercaptoethanol
Summary of the method: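 β-Mercaptoethanol omitted. Enzyme was trypsin-activated, semipurified collagenase from WI-38 fibroblast culture supernatants. Compounds sonicated into MeOH, serially diluted. Collagen 3H- or 14C-acetylated, 100 μg/tube, added to tubes cooled to 4 °C. Incubated 37 °C for 1000 min, centrifuged 12 000 rpm for 15 min at 4 °C. Soluble supernatant peptides counted by liquid scintillation.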

[3] = biological target: T1, Interstitial collagenase; test: Inhibition of rat skin type I collagen degradation by purified human lung fibroblast collagenase
Summary of the method: as §1, with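 “supernatants. Compounds sonicated into MeOH and serially diluted; some runs had β-mercaptoethanol at 9.6×10^-5 M final.” for “supernatants.”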

SMILES	IC50 [1] [nM]	IC50 [2] [nM]	IC50 [3] [nM]
CNC(=O)[C@H](Cc1ccc(OC)cc1)NC(=O)[C@H](CC(C)C)[C@@H](S)CC(=O)N1CCN(C)CC1	120	–	–
CNC(=O)[C@H](Cc1c[nH]c2ccccc12)NC(=O)[C@H](CC(C)C)[C@@H](S)CC(=O)OC	–	21	2.5
CNC(=O)[C@H](Cc1ccc(OC)cc1)NC(=O)[C@H](CC(C)C)[C@@H](S)CC(=O)NCC(=O)OC(C)(C)C	280	–	–
CNC(=O)[C@H](Cc1c[nH]c2ccccc12)NC(=O)[C@@H](CC(C)C)[C@H](S)CC(=O)OC	–	–	12
CNC(=O)[C@H](Cc1ccc(OC)cc1)NC(=O)[C@H](CC(C)C)[C@H](CC(=O)OC)SC(C)=O	44	–	–
CNC(=O)[C@H](Cc1ccc(OC)cc1)NC(=O)[C@H](CC(C)C)[C@@H](S)CC(=O)NC(CC(C)C)C(=O)OC(C)(C)C (some centres undefined)	980	–	–
CNC(=O)[C@H](Cc1ccccc1)NC(=O)[C@H](CC(C)C)[C@@H](S)CC(=O)OC	2	–	–
CNC(=O)[C@H](Cc1ccc(OC)cc1)NC(=O)[C@H](CC(C)C)[C@@H](S)CC(=O)NC(CC(C)C)C(=O)O (some centres undefined)	830	–	–
CNC(=O)[C@H](Cc1c[nH]c2ccccc12)NC(=O)[C@H](CC(C)C)[C@H](CC(=O)OC)SS[C@@H](CC(=O)OC)[C@@H](CC(C)C)C(=O)N[C@@H](Cc1c[nH]c2ccccc12)C(=O)NC	–	1400	22
CNC(=O)[C@H](Cc1c[nH]c2ccccc12)NC(=O)[C@H](CC(C)C)[C@H](CC(=O)OC)SC(C)=O	–	–	19
CNC(=O)[C@H](Cc1c[nH]c2ccccc12)NC(=O)C(CC(C)C)C(S)CC(=O)OC (stereo in doubt; 56b)	–	–	810
CNC(=O)[C@H](Cc1c[nH]c2ccccc12)NC(=O)C(CC(C)C)C(S)CC(=O)OC (stereo in doubt; 56c)	–	–	730
CNC(=O)[C@@H](NC(=O)C(CC(C)C)C(S)CC(=O)OC)C(C)OCc1ccccc1 (stereo in doubt; 57ab)	3	–	–
CNC(=O)[C@@H](NC(=O)C(CC(C)C)C(S)CC(=O)OC)C(C)OCc1ccccc1 (stereo in doubt; 57cd)	13	–	–
COC(=O)C[C@H](S)[C@@H](CC(C)C)C(=O)N[C@@H](Cc1ccccc1)C(N)=O (stereo in doubt; 58cd)	190	–	–

Further lines, results first:

IC50 [1] [nM]	IC50 [2] [nM]	IC50 [3] [nM]	SMILES
25	–	–	CNC(=O)[C@H](Cc1ccc(OC)cc1)NC(=O)[C@H](CC(C)C)[C@@H](S)CC(=O)O
23	–	–	CNC(=O)[C@H](Cc1ccc(OC)cc1)NC(=O)[C@H](CC(C)C)[C@@H](S)CC(N)=O
27	–	–	CNC(=O)[C@H](Cc1ccc(OC)cc1)NC(=O)[C@H](CC(C)C)[C@@H](S)CC(=O)NCC(=O)O
32	–	–	CNC(=O)[C@H](Cc1ccc(OC)cc1)NC(=O)[C@H](CC(C)C)[C@@H](S)CC(=O)NCC(N)=O
145	–	–	CNC(=O)C[C@H](S)[C@@H](CC(C)C)C(=O)N[C@@H](Cc1ccc(OC)cc1)C(=O)NC
–	–	17	CNC(=O)[C@H](Cc1ccc(OC)cc1)NC(=O)C(CC(C)C)C(C)S (some centres undefined)
10	–	–	CNC(=O)[C@H](Cc1ccc(OC)cc1)NC(=O)[C@H](CC(C)C)[C@@H](S)CC(=O)OC(C)(C)C
